System: HEK-293T
Assay: Multiplex assay against HEK293T;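 on Population Tubulin-Different-Phenotype (%): share of the cells with healthy nuclei that show this phenotype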
Assay type: toxicity, cell-based
Conditions: human
Method in brief: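 On a CQ1 microscope at 37°C and 5% CO2, live cells were imaged after compound addition. They had been stained at seeding with Hoechst33342, BioTracker Green Microtubule Cytoskeleton Dye, MitoTracker Red and Annexin V Alexa Fluor 680. CellPathfinder machine-learning gating assigned cells to Hoechst high-intensity objects or normal cells, normal cells to healthy, pyknosed or fragmented nuclei, and pyknosed cells to mitotic or apoptotic. Tubulin, mitochondrial-mass and membrane-permeability phenotypes are per cents of healthy-nucleus cells.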

[1] = 12 h, 1 µM, compound concentration 1 uM, replicate 1
[2] = 12 h, 1 µM, compound concentration 1 uM, replicate 2
[3] = 12 h, 10 µM, compound concentration 10 uM, replicate 1
[4] = 12 h, 10 µM, compound concentration 10 uM, replicate 2
[5] = 24 h, 1 µM, compound concentration 1 uM, replicate 1
[6] = 24 h, 1 µM, compound concentration 1 uM, replicate 2
[7] = 24 h, 10 µM, compound concentration 10 uM, replicate 1
[8] = 24 h, 10 µM, compound concentration 10 uM, replicate 2
[9] = 48 h, 1 µM, compound concentration 1 uM, replicate 1
[10] = 48 h, 1 µM, compound concentration 1 uM, replicate 2
[11] = 48 h, 10 µM, compound concentration 10 uM, replicate 1
[12] = 48 h, 10 µM, compound concentration 10 uM, replicate 2

## COc1cc2c(NC3CCN(C(C)C)CC3)nc(N3CCC(F)(F)CC3)nc2cc1OCCCN1CCCC1
[1]
  Population Apoptotic (%): 67%
  Population Fragmented Nuclei (%): 16%
  Population Healthy Nuclei (%): 32%
  Population Hoechst High Intensity Objects (%): 19%
  Population Membrane Permeable-Phenotype (%): 0%
  Population Mitochondria Different-Phenotype (%): 96%
  Population Mitotic Cells (%): 32%
  Population Normal (%): 80%
  Population Pyknosed Nuclei (%): 50%
  Population Tubulin-Different-Phenotype (%): 76%
  Total Cell Count: 324
[2]
  Population Apoptotic (%): 37%
  Population Fragmented Nuclei (%): 8%
  Population Healthy Nuclei (%): 40%
  Population Hoechst High Intensity Objects (%): 6%
  Population Membrane Permeable-Phenotype (%): 4%
  Population Mitochondria Different-Phenotype (%): 56%
  Population Mitotic Cells (%): 62%
  Population Normal (%): 93%
  Population Pyknosed Nuclei (%): 51%
  Population Tubulin-Different-Phenotype (%): 48%
  Total Cell Count: 235
[3]
  Population Apoptotic (%): 90%
  Population Fragmented Nuclei (%): 8%
  Population Healthy Nuclei (%): 26%
  Population Hoechst High Intensity Objects (%): 18%
  Population Membrane Permeable-Phenotype (%): 0%
  Population Mitochondria Different-Phenotype (%): 100%
  Population Mitotic Cells (%): 9%
  Population Normal (%): 81%
  Population Pyknosed Nuclei (%): 64%
  Population Tubulin-Different-Phenotype (%): 98%
  Total Cell Count: 298
[4]
  Population Apoptotic (%): 92%
  Population Fragmented Nuclei (%): 7%
  Population Healthy Nuclei (%): 24%
  Population Hoechst High Intensity Objects (%): 6%
  Population Mitochondria Different-Phenotype (%): 98%
  Population Mitotic Cells (%): 7%
  Population Normal (%): 93%
  Population Pyknosed Nuclei (%): 68%
  Population Tubulin-Different-Phenotype (%): 96%
  Total Cell Count: 245
[5]
  Population Apoptotic (%): 61%
  Population Fragmented Nuclei (%): 16%
  Population Healthy Nuclei (%): 42%
  Population Hoechst High Intensity Objects (%): 24%
  Population Membrane Permeable-Phenotype (%): 1%
  Population Mitochondria Different-Phenotype (%): 77%
  Population Mitotic Cells (%): 38%
  Population Normal (%): 75%
  Population Pyknosed Nuclei (%): 41%
  Population Tubulin-Different-Phenotype (%): 51%
  Total Cell Count: 348
[6]
  Population Apoptotic (%): 39%
  Population Fragmented Nuclei (%): 6%
  Population Healthy Nuclei (%): 60%
  Population Hoechst High Intensity Objects (%): 12%
  Population Membrane Permeable-Phenotype (%): 4%
  Population Mitochondria Different-Phenotype (%): 45%
  Population Mitotic Cells (%): 60%
  Population Normal (%): 87%
  Population Pyknosed Nuclei (%): 33%
  Population Tubulin-Different-Phenotype (%): 45%
  Total Cell Count: 272
[7]
  Population Apoptotic (%): 85%
  Population Fragmented Nuclei (%): 11%
  Population Healthy Nuclei (%): 23%
  Population Hoechst High Intensity Objects (%): 24%
  Population Membrane Permeable-Phenotype (%): 0%
  Population Mitochondria Different-Phenotype (%): 100%
  Population Mitotic Cells (%): 14%
  Population Normal (%): 75%
  Population Pyknosed Nuclei (%): 65%
  Population Tubulin-Different-Phenotype (%): 91%
  Total Cell Count: 324
[8]
  Population Apoptotic (%): 95%
  Population Fragmented Nuclei (%): 7%
  Population Healthy Nuclei (%): 25%
  Population Hoechst High Intensity Objects (%): 14%
  Population Membrane Permeable-Phenotype (%): 1%
  Population Mitochondria Different-Phenotype (%): 92%
  Population Mitotic Cells (%): 4%
  Population Normal (%): 85%
  Population Pyknosed Nuclei (%): 67%
  Population Tubulin-Different-Phenotype (%): 86%
  Total Cell Count: 244
[9]
  Population Apoptotic (%): 55%
  Population Fragmented Nuclei (%): 19%
  Population Healthy Nuclei (%): 41%
  Population Hoechst High Intensity Objects (%): 25%
  Population Membrane Permeable-Phenotype (%): 4%
  Population Mitochondria Different-Phenotype (%): 38%
  Population Mitotic Cells (%): 44%
  Population Normal (%): 75%
  Population Pyknosed Nuclei (%): 38%
  Population Tubulin-Different-Phenotype (%): 38%
  Total Cell Count: 368
[10]
  Population Apoptotic (%): 17%
  Population Fragmented Nuclei (%): 8%
  Population Healthy Nuclei (%): 78%
  Population Hoechst High Intensity Objects (%): 12%
  Population Membrane Permeable-Phenotype (%): 7%
  Population Mitochondria Different-Phenotype (%): 9%
  Population Mitotic Cells (%): 82%
  Population Normal (%): 87%
  Population Pyknosed Nuclei (%): 12%
  Population Tubulin-Different-Phenotype (%): 33%
  Total Cell Count: 508
[11]
  Population Apoptotic (%): 89%
  Population Fragmented Nuclei (%): 18%
  Population Healthy Nuclei (%): 10%
  Population Hoechst High Intensity Objects (%): 26%
  Population Membrane Permeable-Phenotype (%): 3%
  Population Mitochondria Different-Phenotype (%): 96%
  Population Mitotic Cells (%): 10%
  Population Normal (%): 73%
  Population Pyknosed Nuclei (%): 70%
  Population Tubulin-Different-Phenotype (%): 82%
  Total Cell Count: 347
[12]
  Population Apoptotic (%): 94%
  Population Fragmented Nuclei (%): 8%
  Population Healthy Nuclei (%): 38%
  Population Hoechst High Intensity Objects (%): 21%
  Population Membrane Permeable-Phenotype (%): 5%
  Population Mitochondria Different-Phenotype (%): 97%
  Population Mitotic Cells (%): 5%
  Population Normal (%): 78%
  Population Pyknosed Nuclei (%): 53%
  Population Tubulin-Different-Phenotype (%): 84%
  Total Cell Count: 232

## CN(C)C/C=C/C(=O)Nc1cc2c(Nc3ccc(F)c(Cl)c3)ncnc2cc1O[C@H]1CCOC1.O=C(O)/C=C\C(=O)O.O=C(O)/C=C\C(=O)O [AFATINIB DIMALEATE]
[1]
  Population Apoptotic (%): 26%
  Population Fragmented Nuclei (%): 23%
  Population Healthy Nuclei (%): 54%
  Population Hoechst High Intensity Objects (%): 15%
  Population Membrane Permeable-Phenotype (%): 5%
  Population Mitochondria Different-Phenotype (%): 4%
  Population Mitotic Cells (%): 73%
  Population Normal (%): 84%
  Population Pyknosed Nuclei (%): 22%
  Population Tubulin-Different-Phenotype (%): 5%
  Total Cell Count: 581
[2]
  Population Apoptotic (%): 16%
  Population Fragmented Nuclei (%): 6%
  Population Healthy Nuclei (%): 87%
  Population Hoechst High Intensity Objects (%): 3%
  Population Membrane Permeable-Phenotype (%): 4%
  Population Mitochondria Different-Phenotype (%): 13%
  Population Mitotic Cells (%): 83%
  Population Normal (%): 96%
  Population Pyknosed Nuclei (%): 5%
  Population Tubulin-Different-Phenotype (%): 10%
  Total Cell Count: 1304
[3]
  Population Apoptotic (%): 23%
  Population Fragmented Nuclei (%): 17%
  Population Healthy Nuclei (%): 32%
  Population Hoechst High Intensity Objects (%): 18%
  Population Membrane Permeable-Phenotype (%): 17%
  Population Mitochondria Different-Phenotype (%): 35%
  Population Mitotic Cells (%): 76%
  Population Normal (%): 81%
  Population Pyknosed Nuclei (%): 50%
  Population Tubulin-Different-Phenotype (%): 82%
  Total Cell Count: 647
[4]
  Population Apoptotic (%): 17%
  Population Fragmented Nuclei (%): 3%
  Population Healthy Nuclei (%): 53%
  Population Hoechst High Intensity Objects (%): 4%
  Population Membrane Permeable-Phenotype (%): 9%
  Population Mitochondria Different-Phenotype (%): 64%
  Population Mitotic Cells (%): 82%
  Population Normal (%): 96%
  Population Pyknosed Nuclei (%): 42%
  Population Tubulin-Different-Phenotype (%): 97%
  Total Cell Count: 999
[5]
  Population Apoptotic (%): 25%
  Population Fragmented Nuclei (%): 17%
  Population Healthy Nuclei (%): 71%
  Population Hoechst High Intensity Objects (%): 10%
  Population Membrane Permeable-Phenotype (%): 6%
  Population Mitochondria Different-Phenotype (%): 3%
  Population Mitotic Cells (%): 74%
  Population Normal (%): 89%
  Population Pyknosed Nuclei (%): 11%
  Population Tubulin-Different-Phenotype (%): 7%
  Total Cell Count: 598
[6]
  Population Apoptotic (%): 12%
  Population Fragmented Nuclei (%): 20%
  Population Healthy Nuclei (%): 76%
  Population Hoechst High Intensity Objects (%): 3%
  Population Membrane Permeable-Phenotype (%): 4%
  Population Mitotic Cells (%): 87%
  Population Normal (%): 96%
  Population Pyknosed Nuclei (%): 3%
  Population Tubulin-Different-Phenotype (%): 9%
  Total Cell Count: 2098
[7]
  Population Apoptotic (%): 39%
  Population Fragmented Nuclei (%): 23%
  Population Healthy Nuclei (%): 34%
  Population Hoechst High Intensity Objects (%): 19%
  Population Membrane Permeable-Phenotype (%): 10%
  Population Mitochondria Different-Phenotype (%): 58%
  Population Mitotic Cells (%): 60%
  Population Normal (%): 80%
  Population Pyknosed Nuclei (%): 42%
  Population Tubulin-Different-Phenotype (%): 77%
  Total Cell Count: 637
[8]
  Population Apoptotic (%): 25%
  Population Fragmented Nuclei (%): 12%
  Population Healthy Nuclei (%): 55%
  Population Hoechst High Intensity Objects (%): 9%
  Population Membrane Permeable-Phenotype (%): 6%
  Population Mitochondria Different-Phenotype (%): 69%
  Population Mitotic Cells (%): 74%
  Population Normal (%): 90%
  Population Pyknosed Nuclei (%): 32%
  Population Tubulin-Different-Phenotype (%): 90%
  Total Cell Count: 1048
